In test [1] the test system is A549. Description: Cytotoxicity against human A549 cells by sulforhodamine B assay. The test is classed as functional, cell-based. Summed up: (§1)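 Four human lines tested (K562, HL-60, HeLa, A-549) with adriamycin as positive control. Potency is expressed as IC50.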
The subject of test [2] is HeLa. Description: Cytotoxicity against human HeLa cells by sulforhodamine B assay. Format: functional, cell-based. Summed up: as §1
The test system of test [3] is HL-60. As to the kind of experiment: Cytotoxicity against human HL60 cells by sulforhodamine B assay. Format: functional, cell-based. Summed up:
as §1

Test [4] deals with Escherichia coli. Description: Antibacterial activity against Escherichia coli. Format: functional.
Test [5] deals with Staphylococcus aureus. Description: Antibacterial activity against Staphylococcus aureus. Format: functional.
The test system of test [6] is Influenza A virus. As to the kind of experiment: Antiviral activity against influenza A virus (A/Puerto Rico/8/34(H1N1)) infected in MDCK cells incubated for 48 hrs assessed as inhibition of virus-induced cytopathic effect by crystal violet staining assay. Particulars: A/Puerto Rico/8/1934(H1N1). The test is classed as functional, organism-based. Summed up:
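Ribavirin served as the positive control. The value is reported as an IC50 in μM.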

Test [7] deals with K562. As to the kind of experiment: Cytotoxicity against human K562 cells by sulforhodamine B assay. The test is classed as functional, cell-based. Summed up:
as §1

Where only a bound is given, the exact number is not on record here.

Take `CC1(C)C(=O)CC[C@@]2(C)[C@H]1CC[C@]1(C)Oc3cc(O)c4c(c3C[C@@H]21)C[C@@H](O)CC4=O`: the IC50 in test [1] is over 50 µM; in test [2] it was over 50 µM; in test [3], over 50 µM; in test [6], over 200 µM; in test [7] it was over 50 µM. Further, the MIC in test [4] and in test [5] was over 600 µg/mL each time.

`CC1(C)C(=O)C=C[C@@]2(C)[C@H]1CC[C@]1(C)Oc3cc(O)c4c(c3C[C@@H]21)C[C@@H](O)CC4=O`: the IC50 in test [1] is over 50 µM; in test [2], over 50 µM; in test [3], over 50 µM; in test [6], over 200 µM; in test [7] it was over 50 µM. Further, the minimum inhibitory concentration (MIC) in test [4] and in test [5] was over 600 µg/mL in each case.

With `C[C@@H]1Cc2c3c(cc(O)c2C(=O)O1)O[C@@]1(C)[C@@H](O)C[C@H]2C(C)(C)C(=O)C=C[C@]2(C)[C@@H]1C3`, the IC50 in test [1] was over 50 µM; in test [2] it was over 50 µM; in test [3] it was over 50 µM; in test [6] it was 21 µM; in test [7], over 50 µM. Further, the minimal inhibitory concentration (MIC) in test [4] and in test [5] was over 600 µg/mL in each case.

In the case of `C[C@H]1OC(=O)c2c(O)cc3c(c2[C@H]1O)C[C@H]1[C@@]2(C)C=CC(=O)C(C)(C)[C@@H]2C[C@H](O)[C@]1(C)O3`, the half-maximal inhibitory concentration (IC50) was over 50 µM in test [1]; over 50 µM in test [2]; over 50 µM in test [3]; over 200 µM in test [6]; over 50 µM in test [7]. In addition, the MIC in test [4] and in test [5] was over 600 µg/mL throughout.

In the case of `CC(=O)O[C@@H]1c2c3c(cc(O)c2C(=O)O[C@@H]1C)O[C@@]1(C)[C@@H](O)C[C@H]2C(C)(C)C(=O)C=C[C@]2(C)[C@@H]1C3`, the IC50 in test [1] is over 50 µM; in test [2] it was over 50 µM; in test [3] it was over 50 µM; in test [6], 55 µM; in test [7] it was over 50 µM. In addition, the MIC in test [4] and in test [5] was over 600 µg/mL throughout.

Regarding `C[C@@H]1Cc2c3c(cc(O)c2C(=O)O1)O[C@@]1(C)[C@@H](O)C[C@H]2C(C)(C)[C@@H](O)CC[C@]2(C)[C@@H]1C3`, the IC50 was over 50 µM in test [1]; over 50 µM in test [2]; over 50 µM in test [3]; 57 µM in test [6]; over 50 µM in test [7]. In addition, the MIC in test [4] and in test [5] was over 600 µg/mL throughout.

Consider `C[C@@H]1Cc2c3c(cc(O)c2C(=O)O1)O[C@@]1(C)[C@@H](O)C[C@H]2C(C)(C)C(=O)CC[C@]2(C)[C@@H]1C3`, for which the IC50 in test [1] was over 50 µM; in test [2], over 50 µM; in test [3] it was over 50 µM; in test [6] it was over 200 µM; in test [7] it was over 50 µM. The minimal inhibitory concentration (MIC) in test [4] and in test [5] was over 600 µg/mL throughout.

The values are drawn from ChEMBL document CHEMBL3580656, “Chrodrimanins I and J from the Antarctic Moss-Derived Fungus Penicillium funiculosum GWT2-24” (J Nat Prod, 2015).
